Compound activity as filed in PubChem.
Env fusion inh: HIV envelope-mediated fusion inhibition; HeLa-JRFL Env/CEM21 cell fusion, luciferase; inhibition, % at 12.3 µM; 1.1% of 360,000 active; AID 651610;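 active = mean replicate inhibition score of at least 50 and every replicate individually at or above 50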;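 note: 0% = plate neutral controls and 100% = maraviroc near 300 nM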
CDK5 p35 inh: blocks human CDK5/p35 kinase activity; Q00535+Q15078; Recombinant CDK5/p35, ADP-Glo luminescence, 60 min; inhibition, % at 10 µM; 0.01% of 330,000 active; AID 488839;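 active = highest replicate inhibition of at least 50% and at least 75% of replicates reaching 50%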;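 note: plate controls were DMSO neutral control for no effect and GW8510 at 10 µM for full effect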
Target sequence (Q00535 whole entry, looked up): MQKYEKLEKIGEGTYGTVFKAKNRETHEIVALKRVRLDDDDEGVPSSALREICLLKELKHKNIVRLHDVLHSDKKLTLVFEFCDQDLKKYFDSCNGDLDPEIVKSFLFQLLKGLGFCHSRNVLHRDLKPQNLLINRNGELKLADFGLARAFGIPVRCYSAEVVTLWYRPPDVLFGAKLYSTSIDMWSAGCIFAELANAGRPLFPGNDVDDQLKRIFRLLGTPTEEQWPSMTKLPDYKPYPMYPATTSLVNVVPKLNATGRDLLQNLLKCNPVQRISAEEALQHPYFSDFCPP
Target sequence (Q15078 whole entry, looked up): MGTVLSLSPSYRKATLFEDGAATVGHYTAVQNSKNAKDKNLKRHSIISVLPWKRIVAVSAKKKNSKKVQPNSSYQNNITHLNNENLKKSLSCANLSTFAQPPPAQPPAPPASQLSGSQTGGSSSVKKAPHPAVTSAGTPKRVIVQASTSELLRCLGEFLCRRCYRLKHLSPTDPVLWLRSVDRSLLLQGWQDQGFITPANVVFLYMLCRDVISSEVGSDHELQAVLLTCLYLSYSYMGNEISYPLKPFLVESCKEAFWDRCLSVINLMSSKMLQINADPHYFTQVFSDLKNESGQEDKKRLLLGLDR
GSK3A inh: blocks human GSK-3 alpha kinase; P49840; ADP-Glo luminescence, 60 min; inhibition, % at 10 µM; 0.1% of 320,000 active; AID 2650;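 active = more than half of replicates show inhibition above 20%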;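 note: GST-tagged GSK-3 alpha with peptide substrate and 25 µM ATP; 0% = DMSO neutral wells and 100% = GW8510 positive control wells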
GSIS activator: primary screen for activators of insulin secretion dependent on glucose, INS-1E cells, GLuc reporter luminescence. 0.61% of 370,000 active. INS-1E GLuc reporter insulin secretion, 2-3 h. activation, % at 16.6 µM;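 active = lowest replicate activation of at least 40%, so every replicate reaches that level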;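 note: 0% = median of neutral control wells and 100% = median of IBMX positive control wells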
GSK3B inh: inhibitors of human GSK3beta kinase; 0.038% of 300,000 active; activity score (negative = inhibition), % at 10 µM; GST-GSK3beta kinase, ADP-Glo luminescence, 60 min; active compounds read low; AID 2097;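 active = more than half of replicate wells score below -50%, meaning over 50% inhibition versus plate controls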;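 note: 0% = median DMSO wells and -100% = median GW8510 positive control wells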
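Assay system: GST-tagged human GSK3beta kinase, cell-free; Input: 1.6 ng GSK3beta; Medium: Tris/MgCl2 kinase buffer; Timing: 60 min enzyme reaction, room temperature; Signal: ADP-Glo luminescence quantifying ADP generated by kinase; Evaluation: score relative to plate controls; Benchmarks: DMSO neutral wells and GW8510 at 20 µM as positive.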
STK33 inh: inhibitors of human STK33 kinase; Q9BYT3; purified STK33, MBP phosphorylation, ADP-Glo luminescence; inhibition, % at 10 µM; 0.073% of 320,000 active;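 active = inhibition at or above 25%, using the most active replicate where run in duplicate; inactive = inhibition below 25%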
* hit, by the source's call; u = inconclusive; x = no result given; [ ] = another dose, or the depositor's remark. This is a sample that favours compounds with a hit; in the whole collection about 1.4% have one here.

SMILES	Env fusion inh	CDK5 p35 inh	GSK3A inh	GSIS activator	GSK3B inh	STK33 inh
CC(C)n1c(N)c(C#N)c2ccc([N+](=O)[O-])cc2c1=O	15	1	-1	103*	-2	-1
Cc1cn(CC(C)C)c(=O)n(-c2ccccc2)c1=O	2	0	x	51*	x	x
Cc1cc(C)cc(OCCCN2CCC(C(O)(c3ccccc3)c3ccccc3)CC2)c1	-9	x	x	182*	x	x
CCC(=O)N1C[C@@H](C)[C@H](OC)CN(C)C(=O)c2ccc(NC(=O)C3CC3)cc2OC[C@@H]1C	x	x	x	14	x	x
CN(C)C(=O)C[C@@H]1CC[C@@H]2[C@H](COC[C@H](O)CN2Cc2ccc(C(F)(F)F)cc2)O1	-2[16.7 µM]	x	x	-3	x	x
C[C@H](CO)N1C[C@H](C)[C@H](CN(C)C(=O)C2CCCCC2)Oc2cc(C#C[C@@H](C)O)ccc2S1(=O)=O	11[16.7 µM]	x	x	23	x	x
COc1ccc(C[C@H]2CCc3cnnn3COC[C@H](C(C)C)NC2=O)cc1	-4[16.7 µM]	x	x	4	x	x
COCCNC(=O)C[C@@H]1C[C@@H]2c3cc(NC(=O)Nc4ccc(F)cc4)ccc3O[C@@H]2[C@H](CO)O1	-15[16.7 µM]	x	x	-1	x	x
CC(C)NC(=O)N(C)C[C@@H]1Oc2cc(C#C[C@@H](C)O)ccc2S(=O)(=O)N([C@@H](C)CO)C[C@H]1C	x	x	x	12	x	x
O=C(NC1CCCCC1)C(c1cccs1)N(Cc1cccs1)C(=O)c1ccco1 (configuration not stated)	84*	0	-2	x	5	0
CO[C@H]1CN(C)C(=O)c2ccc(NC(=O)Nc3cccc(F)c3)cc2OC[C@@H](C)NC[C@@H]1C	-3[16.7 µM]	x	x	2	x	x
CC(=O)N(C)C[C@H]1Oc2ncc(-c3ccc(C(=O)N(C)C)cc3)cc2C(=O)N([C@@H](C)CO)C[C@@H]1C	-1[16.7 µM]	x	x	4	x	x
O=C1NC(=Nc2ccccc2Cl)S/C1=C\c1cc([N+](=O)[O-])ccc1O	9	-5	72*	-27	-21	-2
Cc1c(NC(=S)N/C(=N/S(=O)(=O)c2ccccc2)c2ccccc2)c(=O)n(-c2ccccc2)n1C	14	2	-3	44*	1	0
C[C@H]1CN([C@@H](C)CO)C(=O)Cc2cc(NC(=O)CCCCCC(=O)Nc3ccccc3N)ccc2O[C@H]1CN(C)S(=O)(=O)c1ccc(F)cc1	13[16.7 µM]	x	x	12	x	x
COc1ccc2c3c(n(C)c2c1)[C@@H](CO)N(C(=O)Cc1ccccc1)CC31CN(C(C)=O)C1	x	x	x	-14	x	x
C=CCc1cccc(/C=N/NC(=O)CCC(=O)Nc2ccc(C)cc2)c1O	-13	2	-2	225*	2	0
Cc1cc(C)cc(N(C(=O)C(F)(F)F)C(C(=O)NC2CCCCC2)c2cccs2)c1 (configuration not stated)	35	1	2	47*	0	-2
O=C(Nc1ccccc1C(=O)O)c1ccccc1	x	-1	-5	x	4	12
O=C(Nc1ccc(Oc2ccccc2)cc1)C1CCN(c2c3c(nc4ncnn24)CCC3)CC1	103*	0	-2	x	-2	-1
CC1=C(C)/C(=N\OS(=O)(=O)c2ccc(C)cc2)C=CC1=O	-298	1	-4	225*	x	-1
Cc1cc(N=Cc2c(O)n(-c3ccc(C)c(C)c3)c(=O)c3ccccc23)no1	8	x	x	-6	x	x
O=C(C[C@@H]1CC[C@H]2[C@@H](COC[C@@H](O)CN2S(=O)(=O)c2ccccc2)O1)NCc1ccc(-c2ccccc2)cc1	-4[16.7 µM]	x	x	-1	x	x
COc1ccc(OC)c(Nc2nc(NCCCN(C)C)nc(N)c2[N+](=O)[O-])c1	-6	-9	88*	-10	-65*	14
O=C1O[C@H](c2ccccc2)[C@H](c2ccccc2)N2[C@H]1[C@@H](C(=O)N1CCCCCCC1)[C@]1(C(=O)Nc3ccccc31)[C@H]2c1ccccc1OCCO	59*[16.7 µM]	x	x	x	x	x
SMILES	Env fusion inh	CDK5 p35 inh	GSK3A inh	GSIS activator	GSK3B inh	STK33 inh
C[C@@H]1CCCCO[C@@H](CN(C)S(=O)(=O)c2ccccc2)[C@H](C)CN([C@H](C)CO)C(=O)c2cc(NS(=O)(=O)c3ccc(F)cc3)ccc2O1	10[16.7 µM]	x	x	-47	x	x
NS(=O)(=O)c1ccc(NC(=S)N2CCN(c3ccc(Cl)c(Cl)c3)CC2)cc1	u	3	x	108*	2	x
C=CCn1c(SCC(=O)N2CCN(c3ccccc3)CC2)nnc1-c1ccco1	20	-1	-2	3	3	0
O=C(Nc1nnc(-c2ccc(F)cc2)s1)C1CCN(S(=O)(=O)c2ccc(Cl)cc2)CC1	-86	-4	-4	60*	-1	-2
O=C(Nc1ccccc1F)N[C@H]1CC[C@@H](CCNS(=O)(=O)c2ccc(Cl)cc2)O[C@@H]1CO	-4[16.7 µM]	x	x	-6	x	x
CCOc1ccc(C(=O)N/N=C/c2cc(Cl)ccc2[N+](=O)[O-])cc1	-12	1	0	92*	1	-2
CCOC(=O)c1ccc(Nc2ncnc3ccc(C)cc23)cc1	x	0	-1	85*	-1	-1
C[C@@H]1CN([C@H](C)CO)C(=O)c2cc(NC(=O)Nc3cccc4ccccc34)ccc2O[C@@H](C)CCCCO[C@@H]1CN(C)C(=O)c1ccccc1	-3[16.7 µM]	x	x	2	x	x
Cc1c(CC(=O)O)c(=O)oc2c(C)c(OCc3ccccc3)ccc12	-8	-2	-4	1	2	-1
O=C1c2ccccc2C(=O)C1c1ccccn1	-36	18	8	-13	-3	35*
COc1ccc(-c2ccc3c(c2)[C@@H]2[C@@H](CCN2S(=O)(=O)c2ccccc2F)[C@@H](CO)N3C)cc1	x	x	x	5	x	x
COc1ccc([C@@H]2[C@@H]3C(=O)N(C(C)(C)C)C(=O)[C@@H]3[C@]3(CC(C)C)C(=O)N(c4cccc(Br)c4)C(=O)N23)cc1	90*	1	-2	-7	3	0
O=C(Nc1ccncc1)C1COc2ccccc2O1 (configuration not stated)	x	1	4	x	-2	-1
CC(C)CC#Cc1ccc2c(c1)O[C@@H](CN(C)S(=O)(=O)c1ccc(F)cc1)[C@@H](C)CN([C@@H](C)CO)S2(=O)=O	44[16.7 µM]	x	x	5	x	x
O=C(Nc1ccc(Cl)c(C(F)(F)F)c1)c1ccncc1	-1	1	-1	-4	0	1
C#CCn1c(S(=O)(=O)Cc2ccc(F)cc2)nc(-c2ccccc2)c1-c1ccccc1	66*	1	x	-26	3	-2
C=C(C)CSc1nc2c(c(=O)[nH]c(=O)n2C)n1CCC(C)C	1	1	0	55*	0	-1
CC(C)c1cn(CC[C@H]2CC[C@@H](NS(=O)(=O)c3ccccc3)[C@H](CO)O2)nn1	8[16.7 µM]	x	x	2	x	x
O=C1O[C@@H](c2ccccc2)[C@@H](c2ccccc2)N2[C@@H](c3ccc(O)cc3)[C@]3(C(=O)Nc4ccc(C#CC5(O)CCCCCC5)cc43)[C@@H](C(=O)N3CCN(c4ncccn4)CC3)[C@H]12	-5[16.7 µM]	x	x	x	x	x
CC(C)(C)n1nc2c(c1NC(=O)Cc1ccc(F)cc1)CS(=O)(=O)C2	1	1	0	12	3	0
COc1ccc2c3c([nH]c2c1)[C@H](CO)N(C(=O)C1CC1)CC31CN(Cc2nccs2)C1	x	x	x	18	x	x
CCOC(=O)c1c(NC(=O)CSc2nnc(CNc3ccc(Cl)cc3)o2)sc(C)c1C	65*	-1	-1	x	-1	1
